Active and inactive are the calls of the source. The rule behind the calls is not given here.
Experiments:
PC-12 [1] = test: Induction of rat PC12 cell proliferation at 0.5 to 50 uM after 72 hrs by microscopic analysis; type: functional, cell-based
Outline: (§1)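 Undifferentiated PC12 cells cultured 72 h with compound at 0.5–50 µM (images at 10 µM) or with NGF 50 ng/ml, then examined under a digital microscope.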

PC-12 [2] = test: Induction of rat PC12 cell proliferation at 10 uM after 72 hrs by microscopic analysis; type: functional, cell-based; outline: as §1
[3] = Metabolic stability in Sprague-Dawley rat liver microsomes assessed as metabolic rate constant at 100 uM up to 180 mins by HPLC-UV analysis; settings: 3 h
PC-12 [4] = test: Cytotoxicity against rat undifferentiated PC12 cells at 0.5 to 50 uM after 72 hrs by MTT assay; type: cell-based; settings: pc-12, 72 h
[5] = Permeability of compound at 100 ug/ml after 10 hrs by PAMPA assay; type: ADME; settings: read-out: permeability
Mus musculus [6] = test: Toxicity in C57BL/6 mouse assessed as histological abnormalities of liver at 2000 mg/kg, ig after 14 consecutive days by hematoxylin/eosin dye-based microscopic analysis; type: organism-based; settings: in vivo, po, 336 h
Outline: (§2)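 Adult C57BL/6 mice, 12 weeks old, single intragastric doses of 0, 677, 1333 or 2000 mg/kg (n = 6 per dose, 3 male/3 female); behaviour and mortality observed over 14 days; liver, heart, lung and brain examined by HE staining at 2000 mg/kg.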

Mus musculus [7] = test: Induction of cell proliferation in C57BL/6 mouse hippocampal neurons in CA2 region assessed as BrdU-incorporation at 30 mg/kg, po administered via gavage for 7 days by immunohistochemical analysis (reference value: 2.4%); type: functional
Outline: (§3)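 C57BL/6 mice, 12 weeks old, n = 6, individually housed beforehand without wheels. Compound gavaged 30 mg/kg/day for 7 days with daily IP BrdU 50 mg/kg; BrdU+ cells counted by immunohistochemistry per hippocampal volume; two-way ANOVA.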

Mus musculus [8] = test: Induction of cell proliferation in C57BL/6 mouse hippocampal neurons in CA2 region assessed as BrdU-incorporation at 0.5 uL/hr, icv for 7 days by immunohistochemical analysis (reference value: 2.4%); type: functional
Mus musculus [9] = test: Induction of cell proliferation in C57BL/6 mouse hippocampal neurons in CA3 region assessed as BrdU-incorporation at 30 mg/kg, po administered via gavage for 7 days by immunohistochemical analysis (reference value: 1.5%); type: functional; outline: as §3
Mus musculus [10] = test: Toxicity in C57BL/6 mouse assessed as macroscopic abnormalities of stomach at 677 to 2000 mg/kg, ig after 14 consecutive days; type: organism-based; settings: in vivo, po
Mus musculus [11] = test: Induction of cell proliferation in C57BL/6 mouse hippocampal neurons in DG region assessed as BrdU-incorporation at 0.5 uL/hr, icv for 7 days by immunohistochemical analysis (reference value: 7.8%); type: functional
Mus musculus [12] = test: Induction of cell proliferation in C57BL/6 mouse hippocampal neurons in CA3 region assessed as BrdU-incorporation at 0.5 uL/hr, icv for 7 days by immunohistochemical analysis (reference value: 1.4%); type: functional
Mus musculus [13] = test: Toxicity in C57BL/6 mouse assessed as histological abnormalities of brain at 2000 mg/kg, ig after 14 consecutive days by hematoxylin/eosin dye-based microscopic analysis; type: organism-based; settings: in vivo, po, 336 h; outline: as §2
Mus musculus [14] = test: Induction of cell proliferation in C57BL/6 mouse hippocampal neurons in CA1 region assessed as BrdU-incorporation at 30 mg/kg, po administered via gavage for 7 days by immunohistochemical analysis (reference value: 2.3%); type: functional; outline: as §3
Mus musculus [15] = test: Toxicity in C57BL/6 mouse assessed as macroscopic abnormalities of liver at 677 to 2000 mg/kg, ig after 14 consecutive days; type: organism-based; settings: in vivo, po
Mus musculus [16] = test: Toxicity in C57BL/6 mouse assessed as macroscopic abnormalities of intestine at 677 to 2000 mg/kg, ig after 14 consecutive days; type: organism-based; settings: in vivo, po
Mus musculus [17] = test: Toxicity in C57BL/6 mouse assessed as effect on food intake at 677 to 2000 mg/kg, ig measured continuously during first 4 hrs, intermittently for following 24 hrs and occasionally thereafter for 14 consecutive days; type: organism-based; settings: in vivo, po
Mus musculus [18] = test: Toxicity in C57BL/6 mouse assessed as macroscopic abnormalities of heart at 677 to 2000 mg/kg, ig after 14 consecutive days; type: organism-based; settings: in vivo, po
Mus musculus [19] = test: Toxicity in C57BL/6 mouse assessed as macroscopic abnormalities of kidney at 677 to 2000 mg/kg, ig after 14 consecutive days; type: organism-based; settings: in vivo, po
Mus musculus [20] = test: Toxicity in C57BL/6 mouse assessed as effect on body weight at 677 to 2000 mg/kg, ig measured continuously during first 4 hrs, intermittently for following 24 hrs and occasionally thereafter for 14 consecutive days; type: organism-based; settings: in vivo, po
Mus musculus [21] = test: Induction of cell proliferation in C57BL/6 mouse hippocampal neurons in DG region assessed as BrdU-incorporation at 30 mg/kg, po administered via gavage for 7 days by immunohistochemical analysis (reference value: 2.2%); type: functional; outline: as §3
Mus musculus [22] = test: Toxicity in C57BL/6 mouse assessed as abnormal behavior at 677 to 2000 mg/kg, ig measured continuously during first 4 hrs, intermittently for following 24 hrs and occasionally thereafter for 14 consecutive days; type: organism-based; settings: in vivo, po
Outline: (§4)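 Adult C57BL/6 mice, 12 weeks old, given single intragastric doses of 0, 677, 1333 or 2000 mg/kg (n = 6 per dose, 3 male and 3 female). Abnormal behaviour and deaths observed continuously for the first 4 h, intermittently over the next 24 h, then occasionally for 14 days to catch delayed effects.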

[23] = Half life in Sprague-Dawley rat liver microsomes at 100 uM up to 180 mins by HPLC-UV analysis; settings: microsomes
Mus musculus [24] = test: Toxicity in C57BL/6 mouse assessed as mortality at 677 to 2000 mg/kg, ig measured continuously during first 4 hrs, intermittently for following 24 hrs and occasionally thereafter for 14 consecutive days; type: organism-based; settings: in vivo, po; outline: as §4
Mus musculus [25] = test: Toxicity in C57BL/6 mouse assessed as histological abnormalities of lung at 2000 mg/kg, ig after 14 consecutive days by hematoxylin/eosin dye-based microscopic analysis; type: organism-based; settings: in vivo, po, 336 h; outline: as §2
Mus musculus [26] = test: Toxicity in C57BL/6 mouse assessed as histological abnormalities of heart at 2000 mg/kg, ig after 14 consecutive days by hematoxylin/eosin dye-based microscopic analysis; type: organism-based; settings: in vivo, po; outline: as §2
Mus musculus [27] = test: Toxicity in C57BL/6 mouse assessed as effect on water intake at 677 to 2000 mg/kg, ig measured continuously during first 4 hrs, intermittently for following 24 hrs and occasionally thereafter for 14 consecutive days; type: organism-based; settings: in vivo, po
Mus musculus [28] = test: Toxicity in C57BL/6 mouse assessed as macroscopic abnormalities of spleen at 677 to 2000 mg/kg, ig after 14 consecutive days; type: organism-based; settings: in vivo, po
Mus musculus [29] = test: Toxicity in C57BL/6 mouse assessed as macroscopic abnormalities of lung at 677 to 2000 mg/kg, ig after 14 consecutive days; type: organism-based; settings: in vivo, po, 336 h
Mus musculus [30] = test: Induction of cell proliferation in C57BL/6 mouse hippocampal neurons in CA1 region assessed as BrdU-incorporation at 0.5 uL/hr, icv for 7 days by immunohistochemical analysis (reference value: 3.2%); type: functional
SH-SY5Y = test: Neuroprotective activity against t-BuOOH-induced oxidative stress in human SH-SY5Y cells assessed as inhibition ROS accumulation pre-incubated for 24 hrs before t-BuOOH challnge for 30 mins by DCFH-DA probe based fluorescence assay; type: functional, cell-based
Outline: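 SH-SY5Y cells; test agents at 1–0.01 µM, oxidative stress induced by tert-butyl hydroperoxide; intracellular ROS read by DCFH-DA fluorescence; at least three independent experiments in sextuplicate; EC50 derived.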

With `Oc1c(Cl)cc(Cl)c2ccc(-c3cc4cc(Cl)ccc4[nH]3)nc12` the Activity (PC-12 [1]) was “Active” and the Activity (PC-12 [2]) was “Active”.

Compound `C[C@]12CC[C@H]3[C@@H](CCC4=CC(=O)CC[C@@]43C)[C@@H]1CC[C@@H]2O` [TESTOSTERONE] has a K [3] of 0.3132 min⁻¹.

With `Oc1ccc2[nH]c(-c3ccc(O)c4ncccc34)cc2c1` the Activity (PC-12 [4]) was “Toxic” and the Papp at 10 h, 100 ug/ml [5] was 9.1 ×10⁻⁶ cm/s.

In the case of `Cl.Oc1cccc2ccc(-c3cc4ccc5c(c4[nH]3)OCO5)nc12`, the Activity (Mus musculus [6]) is reported as “Non-Toxic”, the Activity (Mus musculus [7]) is reported as 7.5% and the Activity (Mus musculus [8]) is reported as 56.1%. For the same compound, the Activity (Mus musculus [9]) was 3.9%, the Activity (Mus musculus [10]) was “Non-Toxic” and the Activity (Mus musculus [11]) was 43.6%. The Activity (Mus musculus [12]) was 49.3%, the Activity (Mus musculus [13]) was “Non-Toxic” and the Activity (Mus musculus [14]) was 8%. The Activity (Mus musculus [15]) was “Non-Toxic”, the Activity (Mus musculus [16]) was “Non-Toxic” and the Activity (Mus musculus [17]) was “Non-Toxic”. For the same compound, the Activity (Mus musculus [18]) was “Non-Toxic”, the Activity (Mus musculus [19]) was “Non-Toxic” and the Activity (Mus musculus [20]) was “Non-Toxic”. The Activity (Mus musculus [21]) was 7.6%, the Activity (Mus musculus [22]) was “Non-Toxic” and the half-life at 3 h, 100 µM [23] was 0.977 h. The Activity (Mus musculus [24]) was “Non-Toxic”, the Activity (Mus musculus [25]) was “Non-Toxic” and the Activity (Mus musculus [26]) was “Non-Toxic”. The Activity (Mus musculus [27]) was “Non-Toxic”, the K [3] was 0.01183 min⁻¹ and the Activity (Mus musculus [28]) was “Non-Toxic”. For the same compound, the Activity (Mus musculus [29]) was “Non-Toxic” and the Activity (Mus musculus [30]) was 61.9%.

In the case of `COc1cc2[nH]c(-c3ccc4c(Cl)cc(Cl)c(O)c4n3)cc2cc1O`, the Activity (PC-12 [1]) is reported as “inactive” and the Papp at 10 h, 100 ug/ml [5] is reported as 8.4 ×10⁻⁶ cm/s.

With `Oc1ccc2[nH]c(-c3cc(Cl)c(O)c4ncccc34)cc2c1` the Activity (PC-12 [4]) was “Toxic” and the Papp at 10 h, 100 ug/ml [5] was 6.8 ×10⁻⁶ cm/s.

In the case of `Oc1ccc2[nH]c(-c3ccc4cccc(O)c4n3)cc2c1`, the Activity (PC-12 [4]) is reported as “Toxic” and the Papp at 10 h, 100 ug/ml [5] is reported as 14.8 ×10⁻⁶ cm/s.

For `Oc1ccc2[nH]c(-c3ccc4c(Cl)cc(Cl)c(O)c4n3)cc2c1`, the EC50 (SH-SY5Y) was 0.1 µM, the Activity (PC-12 [4]) was “Non-Toxic” and the Papp at 10 h, 100 ug/ml [5] was 10.2 ×10⁻⁶ cm/s.

In the case of `COc1cc2cc(-c3ccc4c(Cl)cc(Cl)c(O)c4n3)[nH]c2cc1OC`, the Activity (PC-12 [4]) is reported as “Toxic” and the Papp at 10 h, 100 ug/ml [5] is reported as 3.9 ×10⁻⁶ cm/s.

With `COc1cc2c(cc1OC)C(=O)C(CC1CCN(Cc3ccccc3)CC1)C2` (configuration not stated) [DONEPEZIL] the half-life at 3 h, 100 µM [23] was 1.3 h and the K [3] was 0.00889 min⁻¹.

For `Oc1cccc2ccc(-c3cc4cc(F)ccc4[nH]3)nc12`, the Papp at 10 h, 100 ug/ml [5] was 10.6 ×10⁻⁶ cm/s.

For `Oc1ccc(-c2cc3ccccc3[nH]2)c2cccnc12`, the Activity (PC-12 [4]) was “Toxic” and the Papp at 10 h, 100 ug/ml [5] was 12.8 ×10⁻⁶ cm/s.

Reference: ChEMBL document CHEMBL4118104, “Design, Synthesis, and Evaluation of Orally Bioavailable Quinoline-Indole Derivatives as Innovative Multitarget-Directed Ligands: Promotion of Cell Proliferation in the Adult Murine Hippocampus for the Treatment of Alzheimer's Disease” (J Med Chem, 2018)
